Measurements published in ChEMBL document CHEMBL1221374, “Synthesis, proapoptotic screening, and structure-activity relationships of novel aza-lupane triterpenoids” (Bioorg Med Chem Lett, 2010).

What was measured:
[1] = system: SK-MEL-2; assay: Cytotoxicity against human SK-MEL-2 cells after 72 hrs by MTS assay; format: functional, cell-based; details: SK-MEL-2, 72 h
Summary of the method: (§1)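 Cells (1 × 10^4/well) seeded the evening before. Compounds were taken from 10 mM DMSO stock into growth medium and tested at 2, 10, 25, 50 and 75 µM, four wells each, with DMSO-matched controls. Exposure was 72 h, then MTS reagent for 1.5-4 h at 37 °C, and formazan A490 was read against DMSO-treated cells. IC50 is the mean of four wells from one experiment, or of three experiments where stated.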

[2] = system: A-375; assay: Cytotoxicity against human A375 cells after 72 hrs by MTS assay; format: functional, cell-based; details: A-375, 72 h; summary of the method: as §1
[3] = system: Daoy; assay: Cytotoxicity against human DaOY cells after 72 hrs by MTS assay; format: functional, cell-based; summary of the method: as §1
[4] = Cytotoxicity against human LN229 cells after 72 hrs by MTS assay; format: functional, cell-based; details: LN-229, 72 h; summary of the method: as §1
[5] = system: HT-29; assay: Cytotoxicity against human HT-29 cells after 72 hrs by MTS assay; format: functional, cell-based; details: HT-29, 72 h; summary of the method: as §1
[6] = system: MCF7; assay: Cytotoxicity against human MCF7 cells after 72 hrs by MTS assay; format: functional, cell-based; details: MCF7, 72 h; summary of the method: as §1
[7] = system: OVCAR-3; assay: Cytotoxicity against human OVCAR-3 cells after 120 hrs by MTS assay; details: OVCAR-3, 120 h
[8] = system: SK-MEL-2 (Homo sapiens); assay: Induction of apoptosis in human SK-MEL-2 cells assessed as necrotic cells at 7.5 uM after 16 hrs by annexin assay
[9] = system: SK-MEL-2 (Homo sapiens); assay: Induction of apoptosis in human SK-MEL-2 cells assessed as apoptotic cells at 7.5 uM after 16 hrs by annexin assay

Row | SMILES | IC50 [1] [µM] | IC50 [2] [µM] | IC50 [3] [µM] | IC50 [4] [µM] | IC50 [5] [µM] | IC50 [6] [µM] | IC50 [7] [µM] | Activity [8] [%] | Activity [9] [%]
1 | C=C(CNCCO)[C@@H]1CC[C@]2(CO)CC[C@]3(C)[C@H](CC[C@@H]4[C@@]5(C)CCC(NCCc6ccc(O)cc6)C(C)(C)[C@@H]5CC[C@]43C)[C@@H]12 (some centres not stated) | 5 | 2 | < 2 | 14 | < 2 | 4 | 40 | < 15 | > 60
2 | C=C(CNCCc1ccc(O)cc1)[C@@H]1CC[C@]2(CO)CC[C@]3(C)[C@H](CC[C@@H]4[C@@]5(C)CCC(N)C(C)(C)[C@@H]5CC[C@]43C)[C@@H]12 (some centres not stated) | 3 | < 2 | < 2 | < 2 | 2 | 5 | – | < 15 | > 60
